≈ marks a conversion by molar mass, not a printed value.
Assays:
Type in all cases: functional
[1] = system: Staphylococcus aureus; assay: Antibacterial activity against ethidium bromide-resistant Staphylococcus aureus BSA678 after 24 hrs by broth microdilution method; conditions: BSA678, 24 h
Method in brief: (§1)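 Broth microdilution per CLSI in cation-adjusted Mueller-Hinton II broth, final inoculum approximately 5 × 10^5 CFU/ml. Plates were incubated aerobically at 35 to 37°C for 24 h. MIC was the lowest concentration giving no visible growth. Reserpine, where used, was at a final concentration of 20 μg/ml.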

[2] = system: Staphylococcus aureus; assay: Antibacterial activity against ethidium bromide-resistant Staphylococcus aureus Mu50 after 24 hrs by broth microdilution method; conditions: Mu50, 24 h; method in brief: as §1
[3] = system: Staphylococcus aureus; assay: Antibacterial activity against […] Staphylococcus aureus ATCC 29213 after 24 hrs by broth microdilution method; conditions: ATCC 29213, 24 h; method in brief: as §1
[4] = system: Staphylococcus aureus; assay: Antibacterial activity against ethidium bromide-resistant Staphylococcus aureus BSA643 after 24 hrs by broth microdilution method; conditions: BSA643, 24 h; method in brief: as §1
[5] = system: Neisseria gonorrhoeae; assay: Antibacterial activity against Neisseria gonorrhoeae after 24 hrs by broth microdilution method
Method in brief: (§2)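 CLSI broth microdilution in cation-adjusted Mueller-Hinton II broth, final inoculum about 5 × 10^5 CFU/ml for most strains; streptococci supplemented with 2–5% lysed horse blood, H. influenzae in Haemophilus test medium. Aerobic incubation at 35–37°C for 24 h; MIC = lowest concentration with no visible growth.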

[6] = system: Acinetobacter baumannii; assay: Antibacterial activity against Acinetobacter baumannii after 24 hrs by broth microdilution method; method in brief: as §2
[7] = system: Enterobacter sp.; assay: Antibacterial activity against Enterobacter sp.
Method in brief: (§3)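 Aerobic isolates run by CLSI broth microdilution in cation-adjusted Mueller-Hinton II broth (streptococci plus 2–5% lysed horse blood), about 5 × 10^5 CFU/ml final; 24 h at 35–37°C aerobically; MIC read as lowest concentration without visible growth.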

[8] = system: Klebsiella pneumoniae; assay: Antibacterial activity against Klebsiella pneumoniae; method in brief: as §3
[9] = system: Peptostreptococcus sp.; assay: Antibacterial activity against Peptostreptococcus sp. by agar dilution method
Method in brief: (§4)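 Anaerobes by CLSI agar dilution on brucella agar with hemin, vitamin K and 5% laked sheep blood; inoculum from 24-h enriched blood agar colonies resuspended in brucella broth to 0.5 McFarland. Plates incubated anaerobically at 35–37°C for 48 h.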

[10] = system: Cutibacterium acnes; assay: Antibacterial activity against Propionibacterium acnes; method in brief: as §4
[11] = system: Bacteroides fragilis; assay: Antibacterial activity against Bacteroides fragilis by agar dilution method; method in brief: as §4
[12] = system: Clostridioides difficile; assay: Antibacterial activity against Clostridium difficile by agar dilution method; method in brief: as §4
[13] = system: Staphylococcus aureus; assay: Antibacterial activity against […] Staphylococcus aureus ATCC 29213 in presence of 20 ug/ml reserpine after 24 hrs by broth microdilution method; conditions: ATCC 29213, 24 h; method in brief: as §1
[14] = system: Staphylococcus aureus; assay: Antibacterial activity against ethidium bromide-resistant Staphylococcus aureus Mu50 in presence of 20 ug/ml reserpine after 24 hrs by broth microdilution method; conditions: Mu50, 24 h; method in brief: as §1
[15] = system: Escherichia coli; assay: Antibacterial activity against Escherichia coli after 24 hrs by broth microdilution method; method in brief: as §2
[16] = system: Haemophilus influenzae; assay: Antibacterial activity against Haemophilus influenzae after 24 hrs by broth microdilution method; method in brief: as §2
[17] = system: Pseudomonas aeruginosa; assay: Antibacterial activity against Pseudomonas aeruginosa after 24 hrs by broth microdilution method; method in brief: as §2
[18] = system: Moraxella catarrhalis; assay: Antibacterial activity against Moraxella catarrhalis after 24 hrs by broth microdilution method; method in brief: as §2
[19] = system: Neisseria meningitidis; assay: Antibacterial activity against Neisseria meningitidis after 24 hrs by broth microdilution method; method in brief: as §2
[20] = system: Staphylococcus aureus; assay: Antibacterial activity against methicillin-susceptible Staphylococcus aureus after 24 hrs by broth microdilution method; method in brief: as §1
[21] = system: Enterococcus faecalis; assay: Antibacterial activity against Enterococcus faecalis; method in brief: as §3
[22] = system: Enterococcus faecium; assay: Antibacterial activity against Enterococcus faecium; method in brief: as §3
[23] = system: Streptococcus pyogenes; assay: Antibacterial activity against Streptococcus pyogenes; method in brief: as §3
[24] = system: Legionella pneumophila; assay: Antibacterial activity against Legionella pneumophila after 24 hrs by broth microdilution method
[25] = system: Mycoplasmoides pneumoniae; assay: Antibacterial activity against Mycoplasma pneumoniae after 24 hrs by broth microdilution method
[26] = system: Staphylococcus aureus; assay: Antibacterial activity against methicillin-resistant Staphylococcus aureus after 24 hrs by broth microdilution method; method in brief: as §1
[27] = system: Streptococcus pneumoniae; assay: Antibacterial activity against Streptococcus pneumoniae by agar dilution method
[28] = system: Streptococcus viridans; assay: Antibacterial activity against Streptococcus viridans after 24 hrs by broth microdilution method; method in brief: as §2

Structure (SMILES): CO/N=C1\CN(c2nc3c(cc2F)c(=O)c(C(=O)O)cn3C2CC2)CC1CN (stereo not drawn) [GEMIFLOXACIN]
- MIC [1]: 64 µg/mL (≈ 164 µM)
- MIC [2]: 4 µg/mL (≈ 10.3 µM)
- MIC [3]: 0.03 µg/mL (≈ 0.077 µM)
- MIC [4]: 32 µg/mL (≈ 82.2 µM)

Structure (SMILES): CN(C)[C@@H]1C(O)=C(C(N)=O)C(=O)[C@@]2(O)C(O)=C3C(=O)c4c(O)cccc4[C@@](C)(O)[C@H]3C[C@@H]12 [TETRACYCLINE]
- MIC50 [5]: 0.25 µg/mL (≈ 0.563 µM)
- MIC90 [5]: 1 µg/mL (≈ 2.25 µM)

Structure (SMILES): CO/N=C(\C(=O)N[C@@H]1C(=O)N2C(C(=O)[O-])=C(C[N+]3(C)CCCC3)CS[C@H]12)c1csc(N)n1 [CEFEPIME]
- MIC50 [6]: 2 µg/mL (≈ 4.16 µM)
- MIC90 [6]: 32 µg/mL (≈ 66.6 µM)
- MIC50 [7]: 0.06 µg/mL (≈ 0.125 µM)
- MIC90 [7]: 4 µg/mL (≈ 8.32 µM)
- MIC50 [8]: 0.5 µg/mL (≈ 1.04 µM)
- MIC90 [8]: 32 µg/mL (≈ 66.6 µM)

Structure (SMILES): CCC[C@@H]1C[C@@H](C(=O)N[C@@H]([C@H]2O[C@H](SC)[C@H](O)[C@@H](O)[C@H]2O)[C@H](C)Cl)N(C)C1 [CLINDAMYCIN]
- MIC50 [9]: 0.25 µg/mL (≈ 0.588 µM)
- MIC90 [9]: 1 µg/mL (≈ 2.35 µM)
- MIC50 [10]: 0.06 µg/mL (≈ 0.141 µM)
- MIC90 [10]: 0.06 µg/mL (≈ 0.141 µM)
- MIC50 [11]: 1 µg/mL (≈ 2.35 µM)
- MIC90 [11]: 4 µg/mL (≈ 9.41 µM)
- MIC50 [12]: 2 µg/mL (≈ 4.71 µM)
- MIC90 [12]: > 32 µg/mL

Structure (SMILES): CC[n+]1c(-c2ccccc2)c2cc(N)ccc2c2ccc(N)cc21.[Br-] [HOMIDIUM BROMIDE]
- MIC [13]: 0.03 µg/mL
- MIC [1]: 4 µg/mL
- MIC [2]: 64 µg/mL
- MIC [3]: 4 µg/mL
- MIC [14]: 64 µg/mL
- MIC [4]: 16 µg/mL

Structure (SMILES): C[C@@H](O)[C@H]1C(=O)N2C(C(=O)O)=C(SCCNC=N)C[C@H]12 [IMIPENEM ANHYDROUS]
- MIC50 [9]: 0.06 µg/mL (≈ 0.2 µM)
- MIC90 [9]: 0.25 µg/mL (≈ 0.835 µM)
- MIC50 [10]: 0.06 µg/mL (≈ 0.2 µM)
- MIC90 [10]: 0.06 µg/mL (≈ 0.2 µM)
- MIC50 [6]: 1 µg/mL (≈ 3.34 µM)
- MIC90 [6]: > 16 µg/mL
- MIC50 [7]: 1 µg/mL (≈ 3.34 µM)
- MIC90 [7]: 2 µg/mL (≈ 6.68 µM)
- MIC50 [15]: 0.5 µg/mL (≈ 1.67 µM)
- MIC90 [15]: 0.5 µg/mL (≈ 1.67 µM)
- MIC50 [8]: 0.5 µg/mL (≈ 1.67 µM)
- MIC90 [8]: 1 µg/mL (≈ 3.34 µM)
- MIC50 [11]: 0.25 µg/mL (≈ 0.835 µM)
- MIC90 [11]: 0.25 µg/mL (≈ 0.835 µM)
- MIC50 [12]: 4 µg/mL (≈ 13.4 µM)
- MIC90 [12]: 4 µg/mL (≈ 13.4 µM)

Structure (SMILES): CC1(C)S[C@@H]2[C@H](NC(=O)[C@H](N)c3ccccc3)C(=O)N2[C@H]1C(=O)O [AMPICILLIN]
- MIC50 [16]: > 16 µg/mL
- MIC90 [16]: > 16 µg/mL
- MIC50 [17]: > 32 µg/mL
- MIC90 [17]: > 32 µg/mL
- MIC50 [18]: 4 µg/mL (≈ 11.4 µM)
- MIC90 [18]: 8 µg/mL (≈ 22.9 µM)
- MIC50 [6]: 16 µg/mL (≈ 45.8 µM)
- MIC90 [6]: > 32 µg/mL
- MIC50 [7]: > 32 µg/mL
- MIC90 [7]: > 32 µg/mL
- MIC50 [15]: 4 µg/mL (≈ 11.4 µM)
- MIC90 [15]: > 32 µg/mL
- MIC50 [8]: > 32 µg/mL
- MIC90 [8]: > 32 µg/mL

Structure (SMILES): CN(C)c1ccc(O)c2c1C[C@H]1C[C@H]3[C@H](N(C)C)C(O)=C(C(N)=O)C(=O)[C@@]3(O)C(O)=C1C2=O [MINOCYCLINE]
- MIC50 [19]: 0.12 µg/mL (≈ 0.262 µM)
- MIC90 [19]: 0.12 µg/mL (≈ 0.262 µM)

Structure (SMILES): C[C@H]1COc2c(N3CCN(C)CC3)c(F)cc3c(=O)c(C(=O)O)cn1c23.C[C@H]1COc2c(N3CCN(C)CC3)c(F)cc3c(=O)c(C(=O)O)cn1c23.O [LEVOFLOXACIN]
- MIC50 [20]: 0.25 µg/mL
- MIC90 [20]: > 16 µg/mL
- MIC50 [21]: 16 µg/mL
- MIC90 [21]: > 16 µg/mL
- MIC50 [22]: > 16 µg/mL
- MIC90 [22]: > 16 µg/mL
- MIC50 [23]: 0.5 µg/mL
- MIC90 [23]: 1 µg/mL
- MIC [24]: 0.015 µg/mL
- MIC [25]: 0.5 µg/mL
- MIC50 [16]: 0.015 µg/mL
- MIC90 [16]: 0.03 µg/mL
- MIC50 [19]: ≤ 0.12 µg/mL
- MIC90 [19]: ≤ 0.12 µg/mL
- MIC50 [17]: 0.5 µg/mL
- MIC90 [17]: > 8 µg/mL
- MIC50 [18]: 0.03 µg/mL
- MIC90 [18]: 0.06 µg/mL
- MIC50 [26]: 16 µg/mL
- MIC50 [27]: 1 µg/mL
- MIC90 [27]: 1 µg/mL
- MIC50 [28]: 1 µg/mL
- MIC90 [28]: 1 µg/mL
- MIC50 [6]: 0.25 µg/mL
- MIC90 [6]: > 8 µg/mL
- MIC50 [7]: 0.03 µg/mL
- MIC90 [7]: 0.5 µg/mL
- MIC50 [15]: 0.03 µg/mL
- MIC50 [8]: > 0.25 µg/mL
- MIC90 [8]: > 2 µg/mL

— ChEMBL document CHEMBL1147099, “In vitro and in vivo antibacterial activities of heteroaryl isothiazolones against resistant gram-positive pathogens” (Antimicrob Agents Chemother, 2007)
